Data set [1] relates to HaCaT. Nature of the data set: Inhibition of TNFalpha production in UVB irradiated human HaCaT cells at 10 uM administered 2 hrs before irradiation by fluoroimmunoassay. Type of data set: functional. The method, boiled down:
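Confluent HaCaT cells (seeded at 2 × 10^5 cells/mL in DMEM/10% FBS) received compounds in ethanol (final ≤0.1%) 2 h before 40–50 mJ/cm² UVB. […] IC50 with 95% CI came from at least four concentrations.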

Data set [2] can be described thus: Toxicity assessed as inhibition of cell viability of UVB irradiated human HaCaT cells at 10 uM administered 2 hrs before irradiation by MTT assay. Type of data set: cell-based. Conditions: read-out: Inhibition. The method, boiled down:
(§1)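 HaCaT cells in DMEM/10% FBS were pretreated with compounds in ethanol (final ≤0.1%) 2 h before a single 40–50 mJ/cm² UVB dose. Viability was read by MTT reduction to formazan 24 h after irradiation. Inhibition is expressed relative to maximal viability of drug-free samples, means ± SEM (n = 6).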
For orientation: Tetrazolium dyes change colour on reduction, which living cells bring about.

Data set [3] concerns HaCaT. Nature of the data set: Inhibition of TNFalpha production in UVB irradiated human HaCaT cells at 5 uM administered 2 hrs before irradiation by fluoroimmunoassay. The data set is classed as functional. The method, boiled down: (§2)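 Confluent HaCaT cells (seeded at 2 × 10^5 cells/mL in DMEM/10% FBS) received compounds in ethanol (final ≤0.1%) 2 h before 40–50 mJ/cm² UVB.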

Data set [4] is described as follows: Toxicity assessed as inhibition of cell viability of UVB irradiated human HaCaT cells at 5 uM administered 2 hrs before irradiation by MTT assay. Type of data set: cell-based. Conditions: read-out: Inhibition. The method, boiled down: as §1
The subject of data set [5] is HaCaT. Nature of the data set: Inhibition of TNFalpha production in UVB irradiated human HaCaT cells administered 2 hrs before irradiation by fluoroimmunoassay. Type of data set: functional, cell-based. Conditions: light or radiation study. The method, boiled down:
as §2

In another data set the test system is Neutrophil. Nature of the data set: Antioxidant activity assessed as inhibition of reactive oxygen species generation in TPA-stimulated human neutrophils.
Data set [6] concerns HaCaT. Nature of the data set: Inhibition of NF-kappaB activation in UVB irradiated human HaCaT cells at 10 uM administered 2 hrs before irradiation by EMSA. Background: A gel shift assay detects complexes by their altered migration in electrophoresis.

The source made the active and inactive calls. The calls are words filed in the database; no cut-off is given here.

By Inhibition is commonly meant the drop in the measured response relative to a control, in per cent. A low value points to little suppression. Consider `CC1=CCC[C@H]2[C@](C)(Cc3cc(O)c(Sc4ccc(C)cc4)c(Sc4ccc(C)cc4)c3O)[C@@H](C)CC[C@]12C`, for which the Inhibition in the data set with HaCaT [1] and with HaCaT [3] was 0% each time. Besides, the cytotoxicity at 2 h, 10 µM in data set [2] turned out to be 0%. The cytotoxicity at 2 h, 5 µM in data set [4] is 0%.

Take `CC1=CCC[C@H]2[C@](C)(Cc3cc(O)cc(SCCO)c3O)[C@@H](C)CC[C@]12C`: in data set [2], the cytotoxicity at 2 h, 10 µM was 22.5%. Also, in data set [4], the cytotoxicity at 2 h, 5 µM stood at 20.6%.

What is called IC50 is the concentration that inhibits the measured activity by half. Higher therefore signals lower potency. As for `COc1cc2ccc(=O)oc2c(O)c1O` [FRAXETIN], the Inhibition with HaCaT [1] was 68.1%; in the data set with HaCaT [3], 58.6%. In the data set on HaCaT [5], half-maximal inhibition (IC50) was put at 2.8 µM. Moreover, the cytotoxicity at 2 h, 10 µM in data set [2] came to 3.4%. Moreover, the cytotoxicity at 2 h, 5 µM in data set [4] turned out to be 0%.

Take `CC1=CCC[C@H]2[C@](C)(Cc3cc(O)c(SCC(=O)O)cc3O)[C@@H](C)CC[C@]12C`: in data set [2], the cytotoxicity at 2 h, 10 µM turned out to be 13.3%. For the same compound, in data set [4], the cytotoxicity at 2 h, 5 µM is 12.4%.

As to `CC1=CCC[C@H]2[C@](C)(Cc3cc(O)c(Sc4ccccc4)cc3O)[C@@H](C)CC[C@]12C`, the Inhibition stood at 74.3% in the data set with HaCaT [1] and 53.6% in the data set on HaCaT [3]. The compound further returned an IC50 with HaCaT [5] of 4.2 µM. Also, the cytotoxicity at 2 h, 10 µM in data set [2] is 0%. Further, the Activity result in the data set with Neutrophil is “Dose-dependent effect”. Further, the outcome with HaCaT [6] was Active. Further, the cytotoxicity at 2 h, 5 µM in data set [4] amounted to 0%.

Turning to `CC1=CCC[C@H]2[C@](C)(Cc3cc(O)c(Sc4ccccc4)c(Sc4ccccc4)c3O)[C@@H](C)CC[C@]12C`, the Inhibition in the data set on HaCaT [1] and in the data set with HaCaT [3] was 0% throughout. The cytotoxicity at 2 h, 10 µM in data set [2] worked out at 0%. Also, in data set [4], the cytotoxicity at 2 h, 5 µM stood at 0%.

As for `CC1=CCC[C@H]2[C@](C)(Cc3cc(O)cc(Sc4ccccc4)c3O)[C@@H](C)CC[C@]12C`, the Inhibition is 92.7% in the data set with HaCaT [1] and 55.4% with HaCaT [3]. Further, in the data set on HaCaT [5], the IC50 is 3.7 µM. The cytotoxicity at 2 h, 10 µM in data set [2] worked out at 0%. The Activity entry in the data set on Neutrophil was “Dose-dependent effect”. Further, the result with HaCaT [6] was Active. In data set [4], the cytotoxicity at 2 h, 5 µM was determined as 0%.

As to `CC1=CCC[C@H]2[C@](C)(Cc3cc(O)c(SCCO)c(SCCO)c3O)[C@@H](C)CC[C@]12C`, the cytotoxicity at 2 h, 10 µM in data set [2] amounted to 28.5%. For the same compound, in data set [4], the cytotoxicity at 2 h, 5 µM came to 18.1%.

On to `CC1=CCC[C@H]2[C@](C)(Cc3cc(O)cc(Sc4ccc(C)cc4)c3O)[C@@H](C)CC[C@]12C`, for which the Inhibition in the data set with HaCaT [1] and in the data set with HaCaT [3] was 0% each time. Further, in data set [2], the cytotoxicity at 2 h, 10 µM is 0%. Also, the cytotoxicity at 2 h, 5 µM in data set [4] worked out at 0%.

Turning to `CC1=CCC[C@H]2[C@](C)(Cc3cc(O)cc(SCC(=O)O)c3O)[C@@H](C)CC[C@]12C`, in data set [2], the cytotoxicity at 2 h, 10 µM amounted to 28.5%. Further, the cytotoxicity at 2 h, 5 µM in data set [4] is 18.3%.

For the compound `CC1=CCC[C@H]2[C@](C)(Cc3cc(O)c(SCCO)cc3O)[C@@H](C)CC[C@]12C`, the cytotoxicity at 2 h, 10 µM in data set [2] turned out to be 48.4%. In addition, the cytotoxicity at 2 h, 5 µM in data set [4] turned out to be 21.4%.

For the compound `CC1=CCC[C@H]2[C@](C)(Cc3cc(O)c(Sc4ccc(C)cc4)cc3O)[C@@H](C)CC[C@]12C`, the Inhibition in the data set with HaCaT [1] and in the data set on HaCaT [3] was 0% each time. Further, in data set [2], the cytotoxicity at 2 h, 10 µM stood at 0%. Also, the cytotoxicity at 2 h, 5 µM in data set [4] was determined as 0%.

As to `CC1=CCC[C@H]2[C@](C)(Cc3cc(O)cc(SCC(O)CO)c3O)[C@@H](C)CC[C@]12C` (some centres undefined), in data set [2], the cytotoxicity at 2 h, 10 µM is 14%. Besides, in data set [4], the cytotoxicity at 2 h, 5 µM stood at 13.6%.

Consider `CC1=CCC[C@H]2[C@](C)(Cc3cc(O)c(SCC(O)CO)cc3O)[C@@H](C)CC[C@]12C` (some centres undefined), for which the cytotoxicity at 2 h, 10 µM in data set [2] was 18.6%. In addition, the cytotoxicity at 2 h, 5 µM in data set [4] stood at 12.6%.

Values taken from ChEMBL document CHEMBL1139167, “Synthesis and evaluation of diverse thio avarol derivatives as potential UVB photoprotective candidates” (Bioorg Med Chem Lett, 2007).
